Assay results of several laboratories.
Target: Cytochrome P450 2C19 (CYP2C19, Homo sapiens, UniProt P33261)
Observed: enzyme activity
Mode: inhibitor

For `O=C(NCCN1CCCC1)c1cc(-c2ccc(CN3CCOCC3)cc2)nc2ccc(F)cc12`, the IC50 was over 100 µM (human, liver microsomes).
`Cc1ccc2nc(-c3ccccc3)c(CNc3ccc(F)cc3)n2c1` has an IC50 of 0.93 µM.
For `COC(=O)C1CCN(C(=O)c2ccc(N(Cc3ccccc3)Cc3cnc4nc(N)nc(N)c4n3)cc2)CC1`, the IC50 was 0.195 µM (luciferase).
The IC50 of `COc1ccc2[nH]c([S+]([O-])Cc3ncc(C)c(OC)c3C)nc2c1` (stereo not drawn) is reported as 0.662 µM (human, liver microsomes; 90 min, pH 7.4).
`CCc1cc(/C(C)=N/OCc2ccc(C3CCCCC3)c(C(F)(F)F)c2)ccc1CN1CC(C(=O)O)C1` gave an IC50 of over 0.5 µM (human, liver microsomes; 20 min).
For `CN(Cc1cnc2nc(N)nc(N)c2n1)c1ccc(C(=O)N2CCCCC2)cc1`, the IC50 was 16.2 µM (luciferase).
`CCCN(CCC)CCc1cccc2c1CC(=O)N2` has an IC50 of over 1000 µM (fluorescence).
`COc1ccc2c(Cc3ccccc3F)c3[n+](cc2c1OC)CCc1cc2c(cc1-3)OCO2` has an IC50 of over 10 µM.
`CCN(Cc1cnc2nc(N)nc(N)c2n1)c1ccc(C(=O)c2ccccc2)cc1` has an IC50 of 0.282 µM (luciferase).
`CCCCCNC(=N)N/N=C/c1c[nH]c2ccc(OC)cc12` gave an IC50 of 1.17 µM (fluorescence).
`C#CCN(Cc1cnc2nc(N)nc(N)c2n1)c1ccc(C(=O)N2CCC(C(=O)OC)CC2)cc1` has an IC50 of 9.77 µM (luciferase).
`COc1ccc2[nH]c([S+]([O-])Cc3ncc(C)c(OC)c3C)nc2c1` (stereo not drawn) gave an IC50 of 32 µM (fluorescence).
